Results reported in ChEMBL document CHEMBL4350962, “Expanding the Chemical Space of Withaferin A by Incorporating Silicon To Improve Its Clinical Potential on Human Ovarian Carcinoma Cells” (J Med Chem, 2019).
The source made the active and inactive calls. No cut-off for these calls is given here.

How the values were obtained:
[1] = (§1) Antiproliferative activity against cisplatin-resistant human A2780/CP70 cells measured after 96 hrs by MTT assay; format: functional; details: A2780/CP70, 96 h
How it was run: (§2)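 Cells kept in DMEM or RPMI 1640 with 10% FBS and 5% penicillin-streptomycin at 37 °C, 5% CO2, seeded at 1 x 10⁴ cells/mL and left 24 h to adhere. Compounds or vehicle added over a concentration range for 96 h, then MTT 4 h; formazan dissolved in DMSO, absorbance read at 540 nm relative to control. IC50 given as mean ± SD of three independent experiments in duplicate.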

[2] = system: ARPE-19; experiment: Cytotoxicity against human ARPE19 cells measured after 96 hrs by MTT assay; format: cell-based; details: ARPE-19, 96 h; how it was run: as §2
[3] = system: A2780; experiment: Antiproliferative activity against cisplatin-sensitive human A2780 cells measured after 96 hrs by MTT assay; format: functional, cell-based; details: for IC50: A2780, 96 h; how it was run: as §2
[4] = system: A2780; experiment: Cell cycle arrest in cisplatin-sensitive human A2780 cells assessed as accumulation at G0/G1 phase at 5 to 10 uM after 48 hrs by DAPI-staining based assay; format: functional
How it was run: (§3)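 A2780 cells seeded in T25 flasks, 24 h at 37 °C, then exposed 48 h to vehicle or compound at several concentrations. 1 x 10⁶ cells/mL spun at 400 g for 5 min, resuspended in lysis buffer with DAPI, 5 min at 37 °C, then stabilization buffer added. DNA content read by image cytometry to give sub-G1, G0/G1, S and G2 fractions; mean ± s.e. mean, n = 2.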

[5] = system: A2780; experiment: Cell cycle arrest in cisplatin-sensitive human A2780 cells assessed as increase in accumulation at sub-G0/G1 phase at 5 to 10 uM after 48 hrs by DAPI-staining based assay; format: functional; how it was run: as §3
[6] = Selectivity index, ratio of IC50 for human ARPE19 cells to IC50 for cisplatin-sensitive human A2780 cells; format: toxicity; details: ARPE19 cells versus cisplatin-sensitive A2780 cells, read-out: Ratio IC50
[7] = Selectivity index, ratio of IC50 for human ARPE19 cells to IC50 for cisplatin-resistant human A2780/CP70 cells; format: toxicity; details: ARPE19 cells versus cisplatin-resistant A2780/CP70 cells, read-out: Ratio IC50
[8] = system: A2780; experiment: Cell cycle arrest in cisplatin-sensitive human A2780 cells assessed as increase in DNA fragmentation after 48 hrs by DAPI-staining based assay; format: functional; how it was run: as §3
[9] = system: A2780; experiment: Cell cycle arrest in cisplatin-sensitive human A2780 cells assessed as increase in accumulation at sub-G0/G1 phase at 10 to 60 uM after 48 hrs by DAPI-staining based assay; format: functional; how it was run: as §3
[10] = system: A2780; experiment: Cell cycle arrest in cisplatin-sensitive human A2780 cells assessed as accumulation at G0/G1 phase at 10 to 60 uM after 48 hrs by DAPI-staining based assay; format: functional; how it was run: as §3
[11] = species on record: Homo sapiens; experiment: as §1; format: functional; how it was run: as §2

IC50 [3] | SMILES | IC50 [1] | IC50 [2] | Activity [4] | Activity [5] | selectivity ratio [6] | selectivity ratio [7] | Activity [8] | Activity [9] | Activity [10] | Activity [11] | Activity [3]
47.5 nM | CC1=C(CO[Si](C)(C)C(C)(C)C)C(=O)O[C@@H]([C@@H](C)[C@H]2CC[C@H]3[C@@H]4C[C@H]5O[C@]56[C@@H](O)C=CC(=O)[C@]6(C)[C@H]4CC[C@]23C)C1 | > 100 nM | 12.4 nM | inactive | Active | 0.3 | 0.1 | Dose-dependent effect | – | – | – | –
17 nM | CC1=C(CO[Si](C)(C)C(C)(C)C)C(=O)O[C@@H]([C@@H](C)[C@H]2CC[C@H]3[C@@H]4C[C@H]5O[C@]56C(=O)C=CC(=O)[C@]6(C)[C@H]4CC[C@]23C)C1 | > 100 nM | 1660 nM | – | – | 97.7 | 11.3 | Dose-dependent effect | Active | inactive | – | –
– | CCCCCC[Si](CCCCCC)(CCCCCC)OCC1=C(C)C[C@H]([C@@H](C)[C@H]2CC[C@H]3[C@@H]4C[C@H]5O[C@]56[C@@H](O)C=CC(=O)[C@]6(C)[C@H]4CC[C@]23C)OC1=O | – | – | – | – | – | – | – | – | – | inactive | inactive
